GASC-1 inh: human JMJD2C demethylase inhibition; GST-JMJD2C(1-420) H3K9me3 demethylation, DELFIA europium; 330,000 tested, 0.069% active; inhibition, % at 2.35 µM; Q9H3R0; AID 2099;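 active = more than half of a compound's replicate wells show inhibition beyond 50%, single wells judged on their own value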;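 also: signal counts dimethyl H3K9 product captured on neutravidin plate; 0% = median of DMSO wells and 100% = 0.3 times that DMSO median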
NR2E3 ag-1: activates human photoreceptor nuclear receptor NR2E3. GST-NR2E3/biotin-RetCOR TR-FRET, 1536-well. Q9Y5X4. 320,000 tested, 0.12% active. inhibition of corepressor binding, % at 4.78 µM;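 active = percent inhibition above the cutoff of mean plus 3 SD of all tested compounds, set per screening campaign, cut at about 20% in these data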;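 also: 0% = DMSO wells and 100% = biotin wells as full block of FRET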
Target sequence (Q9Y5X4 whole entry, looked up): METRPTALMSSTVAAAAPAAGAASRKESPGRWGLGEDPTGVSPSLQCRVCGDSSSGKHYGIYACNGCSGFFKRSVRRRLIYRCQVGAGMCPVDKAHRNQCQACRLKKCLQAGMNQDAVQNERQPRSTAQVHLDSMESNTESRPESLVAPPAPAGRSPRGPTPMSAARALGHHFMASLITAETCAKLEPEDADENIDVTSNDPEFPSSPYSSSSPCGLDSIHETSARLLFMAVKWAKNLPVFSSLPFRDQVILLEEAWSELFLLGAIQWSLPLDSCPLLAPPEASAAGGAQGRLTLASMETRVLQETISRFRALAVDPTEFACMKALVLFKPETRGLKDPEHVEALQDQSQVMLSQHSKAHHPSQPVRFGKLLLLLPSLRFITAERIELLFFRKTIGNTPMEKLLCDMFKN
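Material: NR2E3–RetCOR corepressor complex | Quantity: 1.35 nM GST-tagged NR2E3 final | Schedule: 5 h at 4 °C | Replication: Singlicate compound wells | Reagent: RetCOR corepressor, biotinylated, 7 nM | Controls: Biotin wells as high control, 0.6% DMSO wells as low control | Signal: TR-FRET, Eu(K)-anti-GST donor, streptavidin-D2 acceptor, ex 340, em 617/671 nm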
NR2E3 ag-2: human photoreceptor-specific nuclear receptor agonism. CHO-S Gal4-NCOR/VP16-NR2E3 two-hybrid, luciferase. inhibition of corepressor binding, % at 3.98 µM. 360,000 tested, 0.35% active. AID 602229;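 active = inhibition above the mean of all tested compounds plus 3 SD, cut at about 70% in these data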;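 also: 0% = DMSO with NR2E3 transfected cells and 100% = cells lacking NR2E3 construct; higher means lower luciferase signal from less NR2E3 corepressor binding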
SMARCA2 act: activators of SMARCA2 function; 370,000 tested, 1% active; activation, % at 9.1 µM; AID 652017; MG213 cells, MMTV-luciferase reporter, dexamethasone, overnight; in the data active = activation above about 7.8%;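 also: 0% = vehicle wells and 100% = reference activator wells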
DAX1 inh-1: NR0B1 (DAX1) inhibition; inhibition, % at 6.75 µM; 340,000 tested, 0.99% active; HEK293 Gal4-DAX1 luciferase reporter, luminescence; P51843; AID 504766;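 active = inhibition above the mean over all tested compounds plus 3 SD, cut at about 4.2% in these data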;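 also: 0% = DAX1-transfected cells with DMSO and 100% = empty-vector control cells with DMSO; inhibition shows as a rise in luminescence from relieved DAX1 repression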
Target sequence (P51843 207-470 limits assumed): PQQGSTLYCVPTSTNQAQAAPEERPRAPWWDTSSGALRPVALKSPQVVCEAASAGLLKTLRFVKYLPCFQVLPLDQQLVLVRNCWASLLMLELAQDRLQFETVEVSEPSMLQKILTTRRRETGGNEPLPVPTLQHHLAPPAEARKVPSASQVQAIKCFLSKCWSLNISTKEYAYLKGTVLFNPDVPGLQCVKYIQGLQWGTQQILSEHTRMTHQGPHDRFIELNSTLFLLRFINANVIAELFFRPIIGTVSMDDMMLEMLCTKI
DAX1 inh-2: blocks DAX1 repression of SF-1 activated StAR promoter | HEK293T StAR-luciferase reporter, SF-1/DAX-1 repression relief | 370,000 tested, 1.1% active | AID 652010 | inhibition, % at 6.8 µM;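 active = inhibition above the mean over all tested compounds plus 3 SD, cut at about 3.6% in these data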;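 also: 0% = DAX-1 cells with DMSO and 100% = cells lacking DAX-1 with DMSO; higher inhibition means more luminescence from relief of DAX-1 repression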
NR2E3 ag conf: confirmation of human NR2E3 agonists; inhibition, % at 3.98 µM; shares compounds with NR2E3 ag-2; 2,300 tested, 51% active; CHO-S mammalian two-hybrid NR2E3-NCOR, luciferase luminescence;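 active = average inhibition above a cutoff equal to the mean inhibition of all tested compounds plus one SD, cut at about 70% in these data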;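 also: 0% = DMSO in NR2E3 cells and 100% = DMSO in cells lacking NR2E3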
VP16 counter: reduces GAL4-VP16 reporter signal in NR2E3 counterscreen. 2,300 tested, 29% active. inhibition, % at 3.98 µM. CHO-S GAL4-VP16 luciferase reporter, luminescence. shares compounds with NR2E3 ag-2;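 active = mean inhibition above a cutoff equal to the average over all tested compounds plus one standard deviation, cut at about 70% in these data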;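 also: luciferase from a UAS reporter driven by GAL4-VP16 transactivation; 0% = DMSO with VP16-transfected cells and 100% = DMSO with cells lacking VP16; higher means less reporter light so more repression of VP16 activity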
* = called active by the depositor; / = not tested or not shown. Shown are actives, neighbours in structure and some others; about 3.2% of the full set was active somewhere.

SMILES | GASC-1 inh | NR2E3 ag-1 | NR2E3 ag-2 | SMARCA2 act | DAX1 inh-1 | DAX1 inh-2 | NR2E3 ag conf | VP16 counter
Nc1cc(=O)[nH]c(SCc2ccc(Cl)cc2)n1 | 10 | -2 | -22 | -1 | -1 | -1 | / | /
Cc1ccc(OCCCCn2cnc3ccccc32)c(C)c1 | 3 | -1 | 72* | -3 | -3 | -2 | 89* | 60
COc1cc(N)ccc1Nc1c2ccccc2nc2ccccc12 | / | / | -1 | / | / | / | / | /
CCOc1nc(SCCOc2ccc(C)cc2)nc(N(C)C)n1 | / | 0 | -6 | -4 | 0 | -1 | / | /
CCN(CC)c1ccc(C(=C2C=CC(=[N+](CC)CC)C=C2)c2ccccc2)cc1 | / | / | 101* | -13 | -7 | -6 | 99* | 98*
Cc1ccc(S(=O)(=O)N2[C@@H](c3ccc(Cl)cc3)C(C(=O)O)=CC[C@H]2c2ccc(Cl)cc2)cc1 | 1 | -1 | 62 | -1 | -1 | -1 | 24 | 22
O=C1CSc2ccc(C(=O)N3CCCC(C(=O)N4CCCCC4)C3)cc2N1 (stereo not given) | / | / | / | -2 | / | -1 | / | /
Cn1cccc1/C=C1\SC(=Nc2ccc(O)cc2)NC1=O | 6 | -5 | -26 | 3 | 3 | 2 | / | /
CCc1nnc(NC(=O)c2ccc(S(=O)(=O)N3CCCc4ccccc43)cc2)o1 | 11 | -1 | 54 | -5 | -1 | -2 | 88* | 44
O=C(Cc1ccc(S(=O)(=O)N2CCCC2)s1)N1CCN(c2ccccc2)CC1 | -22 | 2 | 3 | 1 | 0 | 0 | / | /
CCCCCN1CCCCC(NC(=O)c2ccc(F)cc2)C1=O (stereo not given) | / | / | / | -1 | / | -1 | / | /
O=C(Cc1ccc(S(=O)(=O)N2CCOCC2)s1)N1CCN(c2cccc(C(F)(F)F)c2)CC1 | 2 | -1 | 72* | / | -1 | / | 81* | 61
Cc1ccccc1S(=O)(=O)N1[C@@H](c2ccc(Br)cc2)C(C(=O)O)=CC[C@H]1c1ccc(Cl)cc1 | / | / | 79* | 2 | 2 | 0 | 38 | 14
CCOc1ccc(-c2noc(-c3csc([C@@H]4C[C@H](O)[C@@H](CO)O4)n3)n2)cc1 | / | / | -45 | 0 | / | -1 | / | /
Cc1nnc2ccc(Oc3ccc(-c4ccccc4)cc3)nn12 | 6 | 7 | 70 | -3 | 1 | -2 | 91* | 73*
Cc1cc(=O)oc2cc(OC(C)C(=O)NCC3CCC(C(=O)O)CC3)ccc12 (stereo not given) | -13 | -1 | 0 | 2 | 3 | 0 | / | /
Cc1cc(C)c(S(=O)(=O)/N=C2\C=C(Nc3ccc(C(=O)O)cc3)C(=O)c3ccccc32)c(C)c1 | -7 | 0 | 112* | -9 | -2 | -2 | 100* | 98*
c1ccc(CN=C(NCc2ccccc2)NCc2ccccc2)cc1 | / | / | 10 | -3 | 0 | -1 | / | /
CCc1ccc(NCc2ccc(OC)c(Cn3ccnc3)c2)cc1 | -2 | 1 | 52 | -4 | -1 | 0 | 26 | 25
COc1ccc2nc(SCC(N)=O)[nH]c2c1 | -16 | -1 | 13 | -1 | 1 | 0 | / | /
COc1cccc(CNc2ncnc3cc(Cl)ccc23)c1 | -8 | / | 54 | -7 | -3 | -2 | 84* | 68
Cc1ccccc1C(=O)N1CCN(c2ccc(NC(=O)c3ccc4c(c3)OCO4)cc2)CC1 | -31 | -1 | 75* | -2 | -3 | -1 | 91* | 60
CC(C)(C)c1ccc(-c2noc(CCC(=O)Nc3cccnc3)n2)cc1 | -1 | 6 | 84* | -9 | -2 | -1 | 75* | 79*
COc1cccc(NC(=O)c2oc3ccccc3c2NC(C)=O)c1 | -17 | -5 | -51 | / | 2 | / | / | /
CCN(CC)c1ccc(NC(=O)c2cc3c(C)nn(-c4ccccc4)c3s2)cc1 | / | / | / | -2 | / | -1 | / | /
SMILES | GASC-1 inh | NR2E3 ag-1 | NR2E3 ag-2 | SMARCA2 act | DAX1 inh-1 | DAX1 inh-2 | NR2E3 ag conf | VP16 counter
CN(CC(=O)Nc1cccc(F)c1)C(=O)c1cccc(S(=O)(=O)N2CCN(c3ccc(F)cc3)CC2)c1 | / | / | 50 | -6 | -1 | -4 | 46 | 26
COC(=O)[C@]12C[C@H](CC(=O)N3CCSCC3)C(=O)N(Cc3ccco3)C1=C[C@H](C1CCCC1)O[C@@H]2C | / | / | / | -2 | / | 0 | / | /
O=c1c2c(nc3c(-c4ccc(Cl)cc4)c[nH]n13)CCC2 | 20 | -6 | 77* | -7 | -1 | -2 | 66 | 50
COc1ccc(/C=C/c2c(-c3ccc(OC)cc3)oc3ccccc23)cc1 | -10 | 3 | 0 | 3 | 1 | 0 | / | /
CC(C)c1cc(C(=O)NC2CCCc3c2cnn3-c2ccccc2F)no1 (stereo not given) | 0 | 0 | 60 | -2 | -1 | -6 | 47 | 52
CCN(CC(=O)Nc1cc(Cl)ccc1Cl)C(=O)c1ccc(-n2cccn2)cc1 | -4 | 2 | 10 | -2 | 1 | 1 | / | /
CCc1nnc2n1N=C(c1ccc(OC)cc1)CS2 | 0 | 1 | -11 | -1 | -1 | -1 | / | /
Cc1ccc(C(=O)NC2CCCc3c2cnn3-c2ccc(F)cc2F)cn1 (stereo not given) | -4 | 2 | 100* | -4 | -4 | -9 | 95* | 79*
Cc1cc(C(=O)OCc2nnc(-c3ccccc3)o2)c(C)n1-c1ccccc1 | 41 | -7 | 68 | -3 | -1 | -1 | 58 | 65
C=CCN(C(=O)[C@@H](C)[C@@H](O)c1ccc(Cl)cc1)c1ccccc1 | / | / | / | -2 | / | -1 | / | /
CCCCOc1ccc(S(=O)(=O)Nc2cccnc2)cc1 | -9 | 3 | 94* | -5 | -3 | -3 | 90* | 74*
CC(C)(C)c1ccc(-c2noc(CCC(N)=O)n2)cc1 | 13 | 0 | 80* | -12 | -4 | -3 | 78* | 77*
Cc1csc2ncnc(NC3CCN(Cc4ccccc4)CC3)c12 | -5 | 2 | 81* | -7 | -8 | -2 | 95* | 86*
CCCCCCCCN1C(=O)[C@@H](CC(=O)NCC23CC4CC(CC(C4)C2)C3)C[C@@]2(C(=O)OC)C1=C[C@H](C(C)C)O[C@@H]2C1CC1 | / | / | / | -1 | / | 1 | / | /
Cc1cccc(N2CCN(S(=O)(=O)c3ccc4c(c3)CC(C)N4C(=O)C3CC3)CC2)c1C (stereo not given) | -2 | -2 | 53 | -2 | 1 | -5 | 59 | 54
O=c1cc(-c2ccccc2)nc2c(-c3ccccc3)c(C(F)(F)F)[nH]n12 | -6 | 0 | 58 | -4 | / | 0 | 100* | 77*
